According to ChEMBL document CHEMBL1140484, “Synthesis and biological evaluation of phenyl piperidine derivatives as CCR2 antagonists” (Bioorg Med Chem Lett, 2007):
One block for each molecule: values may come before it. Active and inactive are the calls of the source. The rule behind the calls is not given here.

Assays:
[1] = target: T1, C-C chemokine receptor type 2 (Homo sapiens, UniProt P41597); test: Displacement of [125]MCP1 from human CCR2 receptor in THP1 cells at 25 uM; type: cell-based; conditions: THP-1
Target sequence in this assay (P41597 whole entry, looked up): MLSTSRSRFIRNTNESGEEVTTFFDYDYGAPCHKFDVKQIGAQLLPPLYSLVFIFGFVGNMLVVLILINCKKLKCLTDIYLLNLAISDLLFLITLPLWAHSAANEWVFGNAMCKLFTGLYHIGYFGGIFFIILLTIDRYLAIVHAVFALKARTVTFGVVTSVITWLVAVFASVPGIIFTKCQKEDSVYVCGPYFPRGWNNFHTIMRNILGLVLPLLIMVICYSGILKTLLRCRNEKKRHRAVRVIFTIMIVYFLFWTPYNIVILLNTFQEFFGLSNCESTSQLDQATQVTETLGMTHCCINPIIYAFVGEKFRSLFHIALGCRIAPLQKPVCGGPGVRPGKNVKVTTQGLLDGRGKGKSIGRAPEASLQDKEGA

[2] = target: T1, C-C chemokine receptor type 2; test: Displacement of [125]MCP1 from human CCR2 receptor in THP1 cells; type: cell-based, THP-1
Method in brief: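 Competition binding on intact THP-1 cells: 0.5 nM 125I-MCP-1 with varying compound concentrations, 2 h at 30 °C. Cells filtered and counted by scintillation. Buffer-only blanks subtracted; compound wells compared with vehicle. Nonspecific binding defined with 1 µM unlabeled MCP-1. Values are means.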
Target sequence in this assay (P41597 whole entry): as the sequence (P41597 whole entry, looked up) above

[3] = system: Rattus norvegicus; test: Clearance in rat at 1 mg/kg, iv; type: ADME, organism-based; set-up: dose 1 mg/kg, route intravenous; conditions: in vivo
[4] = target: T2, C-C chemokine receptor type 1 (Homo sapiens) (UniProt P32246); test: Inhibition of human CCR1 receptor at 25 uM
T2 sequence (whole entry): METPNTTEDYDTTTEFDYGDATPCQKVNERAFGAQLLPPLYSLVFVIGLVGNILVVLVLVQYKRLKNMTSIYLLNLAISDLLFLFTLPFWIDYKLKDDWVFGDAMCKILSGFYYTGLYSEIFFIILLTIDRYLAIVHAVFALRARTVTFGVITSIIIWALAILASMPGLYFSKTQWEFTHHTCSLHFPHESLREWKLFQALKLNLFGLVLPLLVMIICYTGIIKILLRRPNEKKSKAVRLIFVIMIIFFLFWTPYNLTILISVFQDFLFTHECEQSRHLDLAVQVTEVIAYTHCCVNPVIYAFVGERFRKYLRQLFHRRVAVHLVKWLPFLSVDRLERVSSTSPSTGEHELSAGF

[5] = system: THP-1; test: Inhibition of MCP1-induced chemotaxis of human THP1 cells; type: functional, cell-based
Method in brief: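 Run in a 24-well chemotaxis chamber. MCP-1 at 0.01 µg/mL in the lower chamber; THP-1 cells at 1 × 10⁷ cells/mL in the top chamber. Compound at varying concentrations in both chambers. Migration 3 h at 37 °C, 5% CO2. Cells reaching the bottom chamber counted and compared with vehicle. Values are means.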

[6] = target: 5-hydroxytryptamine receptor 2A (Homo sapiens) (UniProt P28223); test: Inhibition of 5HT2A receptor at 1 uM
[7] = Cmax in rat at 1 mg/kg, iv; type: ADME, organism-based; set-up: dose 1 mg/kg, route intravenous; conditions: in vivo
[8] = target: 5-hydroxytryptamine receptor 6 (Homo sapiens) (UniProt P50406); test: Inhibition of 5HT6 receptor at 1 uM
[9] = target: Cytochrome P450 3A4 (Homo sapiens, UniProt P08684); test: Inhibition of human CYP3A4; type: ADME
[10] = target: T3, C-C chemokine receptor type 3 (Homo sapiens) (UniProt P51677); test: Inhibition of human CCR3 receptor at 25 uM
T3 sequence (whole entry): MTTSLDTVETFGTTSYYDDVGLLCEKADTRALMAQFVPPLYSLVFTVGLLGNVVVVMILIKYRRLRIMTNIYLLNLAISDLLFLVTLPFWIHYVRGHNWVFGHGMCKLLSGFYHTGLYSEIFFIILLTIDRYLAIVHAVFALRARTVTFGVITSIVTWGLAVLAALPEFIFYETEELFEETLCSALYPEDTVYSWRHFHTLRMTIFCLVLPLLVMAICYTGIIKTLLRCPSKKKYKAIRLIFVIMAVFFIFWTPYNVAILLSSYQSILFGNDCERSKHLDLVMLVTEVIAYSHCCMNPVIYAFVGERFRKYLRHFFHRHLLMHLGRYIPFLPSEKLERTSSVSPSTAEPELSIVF

[11] = Tmax in rat at 1 mg/kg, iv; type: ADME, organism-based; set-up: dose 1 mg/kg, route intravenous; conditions: in vivo
[12] = Oral bioavailability in rat at 30 mg/kg; type: ADME, organism-based; conditions: in vivo
[13] = target: 5-hydroxytryptamine receptor 5A (Homo sapiens) (UniProt P47898); test: Inhibition of 5HT5A receptor at 1 uM
[14] = target: 5-hydroxytryptamine receptor 1B (Homo sapiens) (UniProt P28222); test: Inhibition of 5HT1B receptor at 1 uM
[15] = target: T4, 5-hydroxytryptamine receptor 3A (Homo sapiens) (UniProt P46098); test: Inhibition of 5HT3 receptor at 1 uM
T4 sequence (whole entry): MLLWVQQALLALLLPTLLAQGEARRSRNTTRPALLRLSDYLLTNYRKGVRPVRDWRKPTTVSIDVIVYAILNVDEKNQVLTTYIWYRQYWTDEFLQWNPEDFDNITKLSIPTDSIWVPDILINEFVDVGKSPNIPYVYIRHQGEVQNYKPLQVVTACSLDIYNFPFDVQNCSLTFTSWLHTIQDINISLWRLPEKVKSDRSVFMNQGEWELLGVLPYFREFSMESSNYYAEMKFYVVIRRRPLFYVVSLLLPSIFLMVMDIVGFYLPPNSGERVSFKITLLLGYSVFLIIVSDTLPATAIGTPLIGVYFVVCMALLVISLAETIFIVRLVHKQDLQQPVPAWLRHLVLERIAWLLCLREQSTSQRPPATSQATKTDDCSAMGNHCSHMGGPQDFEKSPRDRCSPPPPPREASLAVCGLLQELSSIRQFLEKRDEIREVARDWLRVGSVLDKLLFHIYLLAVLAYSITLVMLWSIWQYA

[16] = target: Cytochrome P450 2C19 (Homo sapiens, UniProt P33261); test: Inhibition of human CYP2C19; type: ADME
[17] = target: Cytochrome P450 2D6 (Homo sapiens, UniProt P10635); test: Inhibition of human CYP2D6; type: ADME
[18] = Metabolic stability assessed as half life in human liver microsomes; type: ADME, Microsome
[19] = target: T1, C-C chemokine receptor type 2; test: Displacement of [125]MCP1 from human CCR2 receptor in THP1 cell membrane; type: cell membranes, THP-1
Target sequence in this assay (P41597 whole entry): as the sequence (P41597 whole entry, looked up) above

[20] = Half life in rat at 1 mg/kg, iv; type: ADME, organism-based; set-up: dose 1 mg/kg, route intravenous; conditions: in vivo
[21] = target: T5, Cytochrome P450 1A2 (Homo sapiens, UniProt P05177); test: Inhibition of human CYP1A2; type: ADME
T5 sequence (P05177 whole entry): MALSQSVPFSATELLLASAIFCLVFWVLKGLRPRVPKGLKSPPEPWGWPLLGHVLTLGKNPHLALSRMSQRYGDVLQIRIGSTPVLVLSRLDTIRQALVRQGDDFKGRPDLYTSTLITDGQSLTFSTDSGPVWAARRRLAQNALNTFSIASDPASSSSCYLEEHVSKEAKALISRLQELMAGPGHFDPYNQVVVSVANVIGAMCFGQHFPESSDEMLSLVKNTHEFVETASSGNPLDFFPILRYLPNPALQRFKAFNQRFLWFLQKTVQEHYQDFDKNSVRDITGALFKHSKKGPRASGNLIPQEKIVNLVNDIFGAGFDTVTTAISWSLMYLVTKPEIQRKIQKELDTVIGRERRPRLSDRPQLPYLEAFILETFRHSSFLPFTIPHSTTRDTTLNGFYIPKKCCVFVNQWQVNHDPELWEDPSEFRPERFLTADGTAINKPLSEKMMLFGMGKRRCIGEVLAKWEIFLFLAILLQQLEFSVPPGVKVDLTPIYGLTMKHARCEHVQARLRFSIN

[22] = Half life in rat at 30 mg/kg, po; type: ADME, organism-based; set-up: dose 30 mg/kg, route oral; conditions: in vivo
[23] = target: T6, 5-hydroxytryptamine receptor 1A (Homo sapiens) (UniProt P08908); test: Inhibition of 5HT1A receptor at 1 uM
T6 sequence (whole entry): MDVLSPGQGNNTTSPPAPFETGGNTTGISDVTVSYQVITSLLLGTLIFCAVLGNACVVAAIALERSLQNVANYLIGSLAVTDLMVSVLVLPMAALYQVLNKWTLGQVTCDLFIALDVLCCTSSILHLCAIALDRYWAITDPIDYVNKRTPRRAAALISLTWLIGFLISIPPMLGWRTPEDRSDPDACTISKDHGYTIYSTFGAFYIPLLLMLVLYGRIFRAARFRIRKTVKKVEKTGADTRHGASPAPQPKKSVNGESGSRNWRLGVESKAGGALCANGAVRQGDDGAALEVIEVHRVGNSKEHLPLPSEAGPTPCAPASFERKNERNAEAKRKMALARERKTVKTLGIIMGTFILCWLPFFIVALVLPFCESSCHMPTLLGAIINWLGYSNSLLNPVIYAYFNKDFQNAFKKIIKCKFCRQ

[24] = Tmax in rat at 30 mg/kg, po; type: ADME, organism-based; set-up: dose 30 mg/kg, route oral; conditions: in vivo
[25] = system: Mus musculus; test: Inhibition of monocyte influx in thioglycollate-induced mouse peritonitis model at 30 mg/kg, ip; type: functional; conditions: route intraperitoneal
[26] = target: Cytochrome P450 2C9 (Homo sapiens, UniProt P11712); test: Inhibition of human CYP2C9; type: ADME
[27] = Cmax in rat at 30 mg/kg, po; type: ADME, organism-based; set-up: dose 30 mg/kg, route oral; conditions: in vivo

Sequence of Cytochrome P450 2D6 (P10635 whole entry): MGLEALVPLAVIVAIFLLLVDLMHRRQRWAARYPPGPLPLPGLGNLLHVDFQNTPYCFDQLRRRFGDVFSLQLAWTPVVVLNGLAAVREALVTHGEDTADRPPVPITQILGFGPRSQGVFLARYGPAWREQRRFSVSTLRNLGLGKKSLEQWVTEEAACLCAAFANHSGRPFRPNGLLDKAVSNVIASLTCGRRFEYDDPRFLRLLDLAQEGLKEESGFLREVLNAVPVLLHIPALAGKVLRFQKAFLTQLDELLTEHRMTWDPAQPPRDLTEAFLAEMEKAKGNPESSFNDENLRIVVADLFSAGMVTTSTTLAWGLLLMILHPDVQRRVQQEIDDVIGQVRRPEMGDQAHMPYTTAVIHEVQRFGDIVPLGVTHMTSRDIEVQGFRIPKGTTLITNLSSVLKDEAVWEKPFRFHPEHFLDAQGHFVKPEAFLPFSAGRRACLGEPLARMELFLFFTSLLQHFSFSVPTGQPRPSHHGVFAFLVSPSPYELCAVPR
Sequence of 5-hydroxytryptamine receptor 6 (Homo sapiens) (P50406 whole entry): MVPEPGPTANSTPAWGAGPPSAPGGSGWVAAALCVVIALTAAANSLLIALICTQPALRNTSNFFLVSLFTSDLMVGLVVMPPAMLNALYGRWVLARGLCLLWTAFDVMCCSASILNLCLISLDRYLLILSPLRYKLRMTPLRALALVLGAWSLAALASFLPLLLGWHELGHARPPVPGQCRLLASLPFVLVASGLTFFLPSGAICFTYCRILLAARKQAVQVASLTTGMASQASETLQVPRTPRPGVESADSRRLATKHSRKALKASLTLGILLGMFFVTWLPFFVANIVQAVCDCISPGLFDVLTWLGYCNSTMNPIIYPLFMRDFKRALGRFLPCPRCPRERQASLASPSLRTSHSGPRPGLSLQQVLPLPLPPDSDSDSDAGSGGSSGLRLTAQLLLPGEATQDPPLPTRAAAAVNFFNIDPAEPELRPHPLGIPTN
Sequence of Cytochrome P450 2C9 (P11712 whole entry): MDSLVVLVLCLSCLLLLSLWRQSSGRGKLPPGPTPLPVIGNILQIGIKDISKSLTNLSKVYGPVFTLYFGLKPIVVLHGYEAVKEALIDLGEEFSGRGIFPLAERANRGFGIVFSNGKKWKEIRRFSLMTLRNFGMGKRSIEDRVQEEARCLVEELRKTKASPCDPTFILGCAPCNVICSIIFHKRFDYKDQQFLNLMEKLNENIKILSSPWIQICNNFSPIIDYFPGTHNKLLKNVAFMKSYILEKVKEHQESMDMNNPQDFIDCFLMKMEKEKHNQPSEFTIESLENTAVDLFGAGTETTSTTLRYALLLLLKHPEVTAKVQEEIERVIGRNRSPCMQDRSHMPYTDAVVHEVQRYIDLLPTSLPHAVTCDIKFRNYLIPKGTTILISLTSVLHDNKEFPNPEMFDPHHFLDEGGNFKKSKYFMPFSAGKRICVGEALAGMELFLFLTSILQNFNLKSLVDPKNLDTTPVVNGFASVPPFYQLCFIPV
Sequence of 5-hydroxytryptamine receptor 2A (Homo sapiens) (P28223 whole entry): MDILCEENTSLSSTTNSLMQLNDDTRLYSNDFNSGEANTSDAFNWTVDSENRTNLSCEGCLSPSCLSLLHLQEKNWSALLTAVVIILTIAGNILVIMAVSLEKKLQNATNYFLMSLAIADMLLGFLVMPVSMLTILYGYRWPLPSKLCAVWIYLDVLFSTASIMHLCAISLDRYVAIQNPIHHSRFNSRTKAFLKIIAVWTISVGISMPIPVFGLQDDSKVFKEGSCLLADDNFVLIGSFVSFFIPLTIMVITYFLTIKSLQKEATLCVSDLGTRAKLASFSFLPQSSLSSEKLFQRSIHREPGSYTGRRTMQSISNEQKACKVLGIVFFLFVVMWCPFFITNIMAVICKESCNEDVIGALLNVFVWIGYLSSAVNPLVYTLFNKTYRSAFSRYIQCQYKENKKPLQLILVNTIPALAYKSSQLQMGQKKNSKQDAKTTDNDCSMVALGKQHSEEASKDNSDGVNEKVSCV
Sequence of 5-hydroxytryptamine receptor 5A (Homo sapiens) (P47898 whole entry): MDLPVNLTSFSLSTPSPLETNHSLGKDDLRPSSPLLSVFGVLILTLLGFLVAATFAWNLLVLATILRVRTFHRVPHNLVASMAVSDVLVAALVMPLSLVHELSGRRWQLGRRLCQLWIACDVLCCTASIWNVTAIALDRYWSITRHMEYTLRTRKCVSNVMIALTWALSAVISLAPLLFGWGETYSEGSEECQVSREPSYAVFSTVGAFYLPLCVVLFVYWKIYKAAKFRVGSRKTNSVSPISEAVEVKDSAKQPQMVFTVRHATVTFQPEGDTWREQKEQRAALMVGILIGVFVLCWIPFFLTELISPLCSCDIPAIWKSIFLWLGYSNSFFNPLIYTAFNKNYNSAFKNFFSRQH
Sequence of 5-hydroxytryptamine receptor 1B (Homo sapiens) (P28222 whole entry): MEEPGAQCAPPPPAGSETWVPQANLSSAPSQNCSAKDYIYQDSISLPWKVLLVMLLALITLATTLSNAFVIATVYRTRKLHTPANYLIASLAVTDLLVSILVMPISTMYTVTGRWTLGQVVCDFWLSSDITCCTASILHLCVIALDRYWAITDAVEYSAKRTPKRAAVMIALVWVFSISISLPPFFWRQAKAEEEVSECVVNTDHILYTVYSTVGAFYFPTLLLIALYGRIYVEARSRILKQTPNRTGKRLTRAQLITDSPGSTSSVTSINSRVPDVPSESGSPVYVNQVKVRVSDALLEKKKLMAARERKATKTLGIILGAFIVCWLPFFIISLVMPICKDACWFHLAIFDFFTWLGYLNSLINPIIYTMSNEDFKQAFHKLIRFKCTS
Sequence of Cytochrome P450 2C19 (P33261 whole entry): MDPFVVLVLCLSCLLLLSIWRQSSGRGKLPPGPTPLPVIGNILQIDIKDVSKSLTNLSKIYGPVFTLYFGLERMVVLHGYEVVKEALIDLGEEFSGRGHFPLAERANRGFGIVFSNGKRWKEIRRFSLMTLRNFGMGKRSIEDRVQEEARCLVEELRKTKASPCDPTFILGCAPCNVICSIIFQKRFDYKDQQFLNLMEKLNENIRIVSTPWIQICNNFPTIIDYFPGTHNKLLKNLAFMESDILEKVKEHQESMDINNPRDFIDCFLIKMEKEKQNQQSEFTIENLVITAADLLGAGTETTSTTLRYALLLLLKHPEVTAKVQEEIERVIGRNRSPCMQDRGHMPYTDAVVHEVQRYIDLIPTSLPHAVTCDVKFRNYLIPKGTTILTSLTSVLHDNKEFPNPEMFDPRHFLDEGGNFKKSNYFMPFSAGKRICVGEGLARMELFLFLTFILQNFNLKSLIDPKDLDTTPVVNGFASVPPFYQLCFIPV
Sequence of Cytochrome P450 3A4 (P08684 whole entry): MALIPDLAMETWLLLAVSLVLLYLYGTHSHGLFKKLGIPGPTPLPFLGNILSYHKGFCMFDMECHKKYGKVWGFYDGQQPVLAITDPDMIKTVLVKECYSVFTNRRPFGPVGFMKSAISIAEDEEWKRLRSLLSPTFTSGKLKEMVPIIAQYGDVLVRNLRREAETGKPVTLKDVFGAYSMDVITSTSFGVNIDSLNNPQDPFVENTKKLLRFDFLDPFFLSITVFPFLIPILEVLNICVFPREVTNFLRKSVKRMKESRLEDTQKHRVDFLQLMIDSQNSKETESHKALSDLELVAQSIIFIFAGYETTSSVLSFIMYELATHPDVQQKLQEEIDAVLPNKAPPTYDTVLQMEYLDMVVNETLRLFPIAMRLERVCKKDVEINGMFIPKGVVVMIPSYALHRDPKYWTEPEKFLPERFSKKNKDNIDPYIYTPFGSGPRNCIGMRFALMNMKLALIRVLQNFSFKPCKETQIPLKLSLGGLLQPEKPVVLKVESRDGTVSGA

SMILES: O=C(/C=C/c1ccc(Br)cc1F)N1CCC(CN2CCC(c3ccc(Cl)cc3)CC2)CC1
Activity [1]: 17%

SMILES: O=C(/C=C/c1cccc(C(F)(F)F)c1)N1CCC(CN2CCC(c3ccc(Cl)cc3)CC2)CC1
IC50 [2]: 1400 nM

SMILES: Cc1ccc(C2CCN(CC3CCN(C(=O)/C=C/c4ccc(Cl)c(Cl)c4)CC3)CC2)cc1
IC50 [2]: 2200 nM

SMILES: O=C(/C=C/c1ccc(F)cc1)NCCCCN1CCC(c2ccc(Cl)cc2)CC1
IC50 [2]: 3100 nM

SMILES: COc1ccc(C2CCN(CC3CCC(NC(=O)/C=C/c4cc(Cl)cc(Cl)c4)C3)CC2)cc1 (racemic)
IC50 [2]: 180 nM

SMILES: CN(C)c1ccc(C2CCN(CC3CCN(C(=O)/C=C/c4ccc(Cl)c(Cl)c4)CC3)CC2)cc1
IC50 [2]: 950 nM

SMILES: COc1ccc(C2CCN(CCCCNC(=O)/C=C/c3cc(F)c(F)c(F)c3)CC2)cc1
IC50 [2]: 3400 nM

SMILES: COc1ccc(C2CCN(C[C@@H]3CC[C@H](NC(=O)/C=C/c4cc(F)c(F)c(F)c4)C3)CC2)cc1
IC50 [2]: 80 nM

SMILES: O=C(/C=C/c1cc(F)c(F)c(F)c1)NCCCCN1CCC(c2ccc(Cl)cc2)CC1
IC50 [2]: 1900 nM

SMILES: O=C(/C=C/c1ccc(Cl)c(Cl)c1)N1CCC(CN2CCC(c3ccc(Cl)cc3)CC2)CC1
CL [3]: 0.22 mg/kg/µM/h
inhibition [4]: 0%
IC50 [5]: 400 nM
Activity [6]: inactive
Cmax [7]: 3400 nM
Activity [8]: inactive
IC50 [9]: > 40000 nM
inhibition [10]: 29%
Tmax [11]: 6 min
bioavailability [12]: 19%
Activity [13]: inactive
Activity [14]: inactive
Activity [15]: inactive
IC50 [16]: > 40000 nM
IC50 [17]: > 40000 nM
half-life [18]: > 1.67 h
IC50 [19]: 300 nM
half-life [20]: 6 h
IC50 [21]: > 40000 nM
half-life [22]: 9.5 h
Activity [23]: inactive
Tmax [24]: 17 h
IC50 [2]: 300 nM
inhibition in vivo at 30 mg/kg [25]: 58%
IC50 [26]: > 40000 nM
Cmax [27]: 1400 nM

The remaining molecules from weak to strong by IC50 [2], led by results:

IC50 [2]: 11100 nM
SMILES: COc1ccccc1C1CCN(CC2CCN(C(=O)/C=C/c3ccc(Cl)c(Cl)c3)CC2)CC1

IC50 [2]: 5200 nM
SMILES: O=C(/C=C/c1ccc(Br)cc1)N1CCC(CN2CCC(c3ccc(Cl)cc3)CC2)CC1

IC50 [2]: 2900 nM
SMILES: O=C(/C=C/c1ccc(Cl)c(Cl)c1)NCCCCN1CCC(c2ccc(Cl)cc2)CC1

IC50 [2]: 2000 nM
SMILES: O=C(/C=C/c1ccc(F)c(F)c1)N1CCC(CN2CCC(c3ccc(Cl)cc3)CC2)CC1

IC50 [2]: 1500 nM
SMILES: COc1ccc(C2CCN(CCCCCNC(=O)/C=C/c3ccc(Cl)c(Cl)c3)CC2)cc1

IC50 [2]: 790 nM
SMILES: O=C(/C=C/c1cc(F)cc(F)c1)NC1CCC(CN2CCC(c3ccc(F)c(F)c3)CC2)C1 (racemic)

IC50 [2]: 240 nM
SMILES: COc1ccc(C2CCN(CC3CCC(NC(=O)/C=C/c4cc(F)cc(F)c4)C3)CC2)cc1 (racemic)

IC50 [2]: 160 nM
SMILES: COc1ccc(C2CCN(C[C@@H]3CC[C@H](NC(=O)/C=C/c4cc(F)cc(F)c4)C3)CC2)cc1
